# Assay results from PubChem BioAssay.
# Calls of active or inactive are those of the source.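 The calls were made as follows, unless noted: active = duplicate-averaged activation above buffer control mean plus 5 SD of those controls; inactive = the rest.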
# Key:
# [1] = nonspecific flux increase, KCNQ1-free cells – parental CHO cells, counter-screen for KCNQ1 potentiator project (AID 493006); settings: parental CHO-K1 cells, FluxOR thallium flux, at 10 µM; stronger effect = higher value
# Procedure, shortened: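 Assay system: Untransfected host CHO-K1 cells with FluxOR thallium dye | Probe or stimulus: Potassium/thallium depolarization pulse | Schedule: Overnight 37 °C plating, 90 min RT dye, 20 min compound | Detection: Kinetic thallium-flux fluorescence | Read-out: Max-minus-min fluorescence over baseline, percent of buffer-to-R-L3 span | Benchmarks: Low control buffer, high control R-L3 activator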
# [2] = molecular target: Potassium voltage-gated channel subfamily KQT member 1 (Homo sapiens) (UniProt P51787); assay: enhancement of KCNQ1 channel thallium flux – FluxOR thallium flux, CHO cells, duplicates, confirmation (AID 493007;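 active = potentiation averaged over duplicate wells exceeding buffer-only control mean by more than 3 SD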;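 as to outcome: cells depolarized by a potassium plus thallium sulfate stimulus after compound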); settings: KCNQ1 cell line, FluxOR thallium flux fluorescence, at 10 µM; stronger effect = higher value, % of reference activator effect, buffer zero
# Procedure, shortened: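 Material: KCNQ1-expressing CHO cell line; Incubation: FluxOR dye loading 90 min, compound exposure 20 min, room temperature; Detection: FluxOR Tl+ flux fluorescence, 10 s baseline plus 110 s recording; Read-out: percent activation between buffer and R-L3 responses; Control set: buffer-only wells as 0% and R-L3 activator as 100%; Replication: duplicate wells per compound.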
# [3] = molecular target: Potassium voltage-gated channel subfamily KQT member 2 (Rattus norvegicus) (UniProt O88943); assay: KCNQ2 thallium flux enhancement – KCNQ2-CHO-K1 cells, selectivity assay for KCNQ1 potentiator project (AID 493009;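 active = mean duplicate potentiation above the buffer control mean plus 5 SD of buffer wells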;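 also: assay conditions were tuned for KCNQ1 rather than KCNQ2 modulators; signal is max minus min fluorescence divided by baseline after thallium stimulus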); settings: FluxOR thallium flux fluorescence, at 10 µM; stronger effect = higher value, scaled: buffer 0, activator control 100
# [4] = molecular target: Potassium voltage-gated channel subfamily KQT member 1 (Homo sapiens) (UniProt P51787); assay: KCNQ1 activators by electrophysiology – IonWorks patch clamp, KCNQ1-CHO cells, orthogonal assay for KCNQ1 potentiator project, confirmation (AID 493184;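 active = current rise at least 3 SD above the untreated control mean in each of two repeat wells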;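 as to current potentiation: percent change of the same well's current before compound addition so 0% = no change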); settings: automated patch clamp current, at 10 µM; stronger effect = higher value
# Procedure, shortened: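 assay system = KCNQ1-expressing CHO cells | medium = external bath solution at pH 7.4 | probe or stimulus = 2,000 ms depolarization, -90 to +40 mV | compound dosing = 10 µM final, single point | measured by = automated voltage clamp, amphotericin B perforated patch | measure = percent current increase versus pre-compound level | replication = duplicates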
# Potassium voltage-gated channel subfamily KQT member 1 (Homo sapiens), sequence (P51787 whole entry, looked up): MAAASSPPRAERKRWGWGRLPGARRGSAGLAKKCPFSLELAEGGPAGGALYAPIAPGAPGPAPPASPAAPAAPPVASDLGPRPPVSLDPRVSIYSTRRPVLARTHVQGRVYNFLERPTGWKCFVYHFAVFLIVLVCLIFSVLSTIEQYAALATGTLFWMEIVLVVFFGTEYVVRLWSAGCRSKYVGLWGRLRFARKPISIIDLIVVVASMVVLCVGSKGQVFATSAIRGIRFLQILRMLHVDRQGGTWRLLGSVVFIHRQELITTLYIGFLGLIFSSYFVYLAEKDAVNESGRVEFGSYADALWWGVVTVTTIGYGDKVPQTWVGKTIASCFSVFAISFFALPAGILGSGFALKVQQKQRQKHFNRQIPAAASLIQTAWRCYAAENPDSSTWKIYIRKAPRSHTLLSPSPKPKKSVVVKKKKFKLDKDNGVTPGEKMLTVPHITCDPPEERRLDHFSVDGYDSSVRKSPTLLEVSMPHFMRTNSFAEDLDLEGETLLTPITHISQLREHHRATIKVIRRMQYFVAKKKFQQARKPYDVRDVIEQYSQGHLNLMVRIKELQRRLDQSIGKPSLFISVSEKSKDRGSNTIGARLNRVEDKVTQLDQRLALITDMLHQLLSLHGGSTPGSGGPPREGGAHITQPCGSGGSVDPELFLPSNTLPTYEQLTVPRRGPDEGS
# Potassium voltage-gated channel subfamily KQT member 2 (Rattus norvegicus), sequence (O88943 whole entry, looked up): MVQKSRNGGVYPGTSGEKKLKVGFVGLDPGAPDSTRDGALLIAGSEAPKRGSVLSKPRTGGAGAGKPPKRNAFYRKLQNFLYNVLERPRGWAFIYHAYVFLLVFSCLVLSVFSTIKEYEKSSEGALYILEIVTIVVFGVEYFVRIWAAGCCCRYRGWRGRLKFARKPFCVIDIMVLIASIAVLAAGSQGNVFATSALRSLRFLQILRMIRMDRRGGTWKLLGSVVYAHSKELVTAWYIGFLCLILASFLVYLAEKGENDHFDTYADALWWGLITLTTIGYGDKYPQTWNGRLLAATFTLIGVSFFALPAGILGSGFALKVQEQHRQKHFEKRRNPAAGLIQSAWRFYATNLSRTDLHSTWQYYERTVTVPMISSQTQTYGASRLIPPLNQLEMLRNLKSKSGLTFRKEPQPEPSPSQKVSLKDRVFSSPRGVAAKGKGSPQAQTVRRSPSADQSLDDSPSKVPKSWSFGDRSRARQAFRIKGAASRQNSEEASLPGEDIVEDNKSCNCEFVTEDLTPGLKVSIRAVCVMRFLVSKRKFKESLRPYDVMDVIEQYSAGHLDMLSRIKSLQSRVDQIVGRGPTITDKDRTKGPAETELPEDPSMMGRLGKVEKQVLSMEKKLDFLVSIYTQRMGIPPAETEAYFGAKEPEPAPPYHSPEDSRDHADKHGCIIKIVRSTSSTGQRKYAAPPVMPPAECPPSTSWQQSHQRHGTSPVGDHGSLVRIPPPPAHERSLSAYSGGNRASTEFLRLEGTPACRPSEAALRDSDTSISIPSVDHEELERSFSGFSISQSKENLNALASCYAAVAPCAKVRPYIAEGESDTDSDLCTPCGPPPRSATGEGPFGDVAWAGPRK
Compound,outcome [1],outcome [2],outcome [3],outcome [4],activation [1],potentiation [2],potentiation [3],current potentiation [4]
CN1C(=O)/C(=N\OC(=O)c2cccc3ccccc23)c2ccccc21,inactive,inactive,inactive,inactive,,,,
CC1Oc2ccccc2OC1(O)c1ccccn1 (stereo not given),,,,inactive,142% (active),26.5% (active),142% (active),
CCOc1ccccc1NC(=O)C1CCCN(S(=O)(=O)c2ccccc2)C1 (stereo not given),inactive,inactive,inactive,inactive,,,,
O=c1c2cc(Br)ccc2nc(-c2ccccc2)n1O,,,,inactive,366% (active),63.5% (active),314% (active),
O=C(Nc1ccc(N2CCCCC2)cc1)c1cccnc1Cl,inactive,inactive,inactive,inactive,,,,
CC1Cc2cc(/C=C3/SC(=S)NC3=O)ccc2O1 (stereo not given),inactive,inactive,inactive,,,,,24.4% (active)
O=C(NC(=S)Nc1ccccc1N1CCCC1)c1cccs1,,,,inactive,150% (active),104% (active),212% (active),
CC1CCCN(c2ccc(C(=O)NCc3ccccc3)cn2)C1 (stereo not given),,,,inactive,155% (active),26% (active),152% (active),
Nc1nc(N)c(N=Nc2ccc(C(=O)O)cc2)c(N)n1,inactive,inactive,inactive,inactive,,,,
O=c1cc(N2CCc3ccccc32)[nH]c(=O)n1Cc1ccc(F)cc1,inactive,inactive,inactive,inactive,,,,
CNc1nc(N)c([N+](=O)[O-])c(Nc2cccc(F)c2)n1,inactive,inactive,inactive,inactive,,,,
O=C(COc1ccc(Cl)cc1)NNC(=O)C(=O)NC1CCCCC1,inactive,inactive,,inactive,,,158% (active),
Fc1ccc2nc(Nc3nc4c(F)cccc4s3)sc2c1,,,,inactive,144% (active),69.5% (active),180% (active),
CC(/C=N/NC(=O)c1cc(-c2cccs2)[nH]n1)=C\c1ccccc1,,,,inactive,184% (active),116% (active),250% (active),
CCCN(CCC)C(=S)NC(=O)c1ccc(Cl)cc1Cl,,,,inactive,470% (active),204% (active),448% (active),
O=C(Nc1ccc(Cl)cn1)c1cccc(S(=O)(=O)N2CCOCC2)c1,inactive,inactive,inactive,inactive,,,,
CCOc1ccccc1NC(=O)C(=O)CC(=O)c1cccc(OC)c1,,,,inactive,216% (active),87% (active),280% (active),
C=CCn1sc(=N)c(C#N)c1N,,,,inactive,528% (active),195% (active),492% (active),
O=P(CCCCCCCCCP(=O)(c1ccccc1)c1ccccc1)(c1ccccc1)c1ccccc1,,,,inactive,256% (active),96.5% (active),327% (active),
CCc1ccc(/C=C/C(=O)c2cc(Br)ccc(=O)c2O)cc1,,,,inactive,203% (active),140% (active),296% (active),

Compound,outcome [1],outcome [2],outcome [3],outcome [4],activation [1],potentiation [2],potentiation [3],current potentiation [4]
COc1ccc(OC)c(S(=O)(=O)CC(O)CS(=O)(=O)c2ccccc2)c1 (stereo not given),inactive,inactive,inactive,inactive,,,,
CCOC(=O)c1sc2nc(Cc3ccc(Cl)cc3)[nH]c(=S)c2c1C,,,,inactive,302% (active),144% (active),362% (active),
Cc1ccc(C(=O)CC(=O)COc2ccc(Cl)cc2)cc1,inactive,,,inactive,,184% (active),252% (active),
CC(c1ccccc1C(O)(c1ccccc1)c1ccccc1)N(C)C (stereo not given),inactive,inactive,inactive,inactive,,,,
Cc1ccc(OCCCC(=O)NCc2ccco2)c(C)c1,inactive,inactive,inactive,inactive,,,,
CCOc1ccc2nc(/N=C/c3nc(-c4ccccc4)oc3O)sc2c1,,,,inactive,150% (active),52.5% (active),190% (active),
Cc1cc(Cl)ccc1OCC(=O)N/N=C1\CC2C=CCC12 (stereo not given),inactive,inactive,inactive,inactive,,,,
O=C(NCc1ccccc1)C(=O)NCC1CCCN1S(=O)(=O)c1cccs1 (stereo not given),inactive,inactive,inactive,inactive,,,,
COc1ccc(C(=O)NC(=S)N(Cc2ccccc2)Cc2ccccc2)cc1,,,,inactive,385% (active),168% (active),436% (active),
Cc1nc(NCc2cccnc2)c2c3c(sc2n1)CC(C)CC3 (stereo not given),,,,inactive,299% (active),118% (active),352% (active),
COc1ccccc1NC(=O)CCN1CCN(c2ccc(Cl)cc2)CC1,inactive,inactive,inactive,inactive,,,,
O=[N+]([O-])c1cc(C(F)(F)F)ccc1Oc1cccnc1[N+](=O)[O-],inactive,inactive,inactive,inactive,,,,
COCCN(C(=O)COC(=O)/C=C/c1cccs1)c1c(N)n(Cc2ccccc2)c(=O)[nH]c1=O,inactive,inactive,inactive,inactive,,,,
Cc1cc(/C=C2\SC(=Nc3ccc(F)cc3)NC2=O)c(C)n1-c1ccc(S(N)(=O)=O)cc1,inactive,inactive,inactive,inactive,,,,
O=C(NC(=S)Nc1nc2c(s1)CSc1ccccc1-2)c1ccccc1,,,,inactive,170% (active),68.5% (active),147% (active),
CCC(CC)C(=O)Nc1cc([N+](=O)[O-])ccc1Cl,inactive,inactive,inactive,inactive,,,,
CCn1c(SC(C)C(=O)O)nc2sc3c(c2c1=O)CCC3 (stereo not given),,,,inactive,203% (active),42.5% (active),230% (active),
CCOCC(=O)Nc1ccc2c(c1)N(S(=O)(=O)c1cccs1)CCC2,inactive,inactive,inactive,inactive,,,,
CCc1cccc(C)c1NC(=O)c1ccc2nc(N3CCOCC3)sc2c1,inactive,inactive,inactive,inactive,,,,
CCOC(=O)c1sc(NC(=O)c2ccc(OC(C)=O)cc2)nc1C,inactive,inactive,inactive,inactive,,,,

Compound,outcome [1],outcome [2],outcome [3],outcome [4],activation [1],potentiation [2],potentiation [3],current potentiation [4]
O=c1ccc(-c2ccc(S(=O)(=O)Nc3ccccc3)o2)n[nH]1,inactive,inactive,inactive,inactive,,,,
Cc1ncc(CN2CCC(CO)(CCc3ccccc3)CC2)s1,inactive,inactive,inactive,inactive,,,,
Cc1ccc(O)c(C(=O)CC(=O)c2ccccc2Cl)c1,,,,inactive,158% (active),72.5% (active),144% (active),
CSc1nc(Nc2ccc(Cl)cc2)c(C#N)c(=O)[nH]1,inactive,inactive,inactive,inactive,,,,
O=C(Cn1ncc2c(=O)oc3ccccc3c21)N1CCN(C(=O)c2ccco2)CC1,inactive,inactive,inactive,inactive,,,,
Fc1cccc(/C=N/NC(=S)Nc2ccccc2Cl)c1,inactive,,,inactive,,41.5% (active),158% (active),
O=C(NC(=S)N1CCCc2ccccc21)c1ccc([N+](=O)[O-])cc1,,,,inactive,202% (active),82% (active),247% (active),
CC(C(=O)O)n1c2ccccc2c2cn[nH]c(=O)c21 (stereo not given),inactive,inactive,inactive,inactive,,,,
Cc1sc2nc(CSc3ccccc3)nc(N3CCN(C)CC3)c2c1C,inactive,inactive,inactive,inactive,,,,
CCOC(=O)C1CCCN(C(=O)C2CCN(S(=O)(=O)c3ccc4ccccc4c3)CC2)C1 (stereo not given),inactive,inactive,inactive,inactive,,,,
COc1ccc(OC)c(/C=C2\SC(=S)N(NS(=O)(=O)c3ccc(C)cc3)C2=O)c1,,,,,166% (active),102% (active),240% (active),47.4% (active)
CCC(CC)C1=NN2C(=N)/C(=C\c3cc(C)n(-c4cccc(C)c4)c3C)C(=O)N=C2S1,inactive,inactive,inactive,inactive,,,,
Cc1cccc(S(=O)(=O)Nc2cccc3c2C(=O)c2ccccc2-3)c1,inactive,,,inactive,,43.5% (active),152% (active),
C/C(=N\NC(=S)Nc1cccc(C)c1)c1ccco1,inactive,,,inactive,,35% (active),166% (active),
O=C(COC(=O)c1cc(S(=O)(=O)N2CCOCC2)ccc1O)NCCc1ccccc1,inactive,inactive,inactive,inactive,,,,
CCC(C)[C@H](N)c1nnc(SCC(=O)Nc2cccc(Cl)c2)o1 (stereo not given in full),,,,inactive,210% (active),39.5% (active),162% (active),
Cc1c(CN(C)C)c2c(n1C)C(=O)c1ccc(Br)cc1-2,,,,inactive,146% (active),53% (active),159% (active),
N#CC1(c2ccc(NC(=O)c3ccccc3F)cc2)CCCC1,inactive,inactive,inactive,inactive,,,,
CCCn1c(SCN2C(=O)c3ccccc3C2=O)nc2cc(Cl)ccc2c1=O,,,,inactive,179% (active),39.5% (active),196% (active),
O=C(NC(=S)N1CCN(C/C=C/c2ccccc2)CC1)c1c(F)cccc1F,,,inactive,inactive,139% (active),28.5% (active),,
